# How the values were obtained:
# Hepatitis C virus [1] = assay: Antiviral activity against Hepatitis C virus genotype 1b Con 1 infected in human HuH7 cells at 40 nM after 72 hrs by luciferase assay in presence of 15 uM clemizole; format: functional, Hepacivirus hominis, Huh-7
# In short: (§1)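 Huh-7 cells stably carrying a GT1b Con1 bicistronic luciferase replicon, seeded at 8000 cells/well. The test compound and the partner DAA are dosed orthogonally at various concentrations, final 0.5% DMSO, then incubated 72 h at 37°C. Bright-Glo luciferase read-out gives replicon inhibition as % of untreated control. Cytotoxicity is checked in parallel by CellTiter-Fluor. CI and DRI are derived by the Chou–Talalay median-effect method.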
# Hepatitis C virus [2] = assay: Antiviral activity against Hepatitis C virus genotype 1b Con 1 infected in human HuH7 cells at 160 nM after 72 hrs by luciferase assay in presence of 17.5 uM clemizole; format: functional, Hepacivirus hominis, Huh-7
# In short: (§2)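 Stable Con1 GT1b bicistronic luciferase replicon in Huh-7 cells, 8000 cells/well. Test compound and a marketed DAA or clemizole added alone or together at varied concentrations, 0.5% DMSO final. 72 h at 37°C, then luciferase read with Bright-Glo. Inhibition expressed as % of untreated control, with cytotoxicity run in parallel. CI and DRI derived by the Chou–Talalay median-effect method.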
# Hepatitis C virus [3] = assay: Antiviral activity against Hepatitis C virus genotype 1b harboring Y448H NS5B (palm) mutation transfected in human HuH7 cells after 72 hrs by luciferase assay; format: functional, cell-based, Hepacivirus hominis; conditions: Huh-7, 72 h
# In short: (§3)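 Huh-7 cells were transiently electroporated with genotype 1b replicon RNA carrying the specified mutation and plated at 10000 cells/well. Compounds were added at 0.5% DMSO final for 72 h at 37°C. Read-out was Bright-Glo luciferase. EC50 is the mean of two independent runs within 2-fold of each other. A reference drug EC50 was measured alongside each mutant replicon to validate it.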
# Hepatitis C virus [4] = assay: Antiviral activity against Hepatitis C virus genotype 1b Con 1 infected in human HuH7 cells at 5 nM after 72 hrs by luciferase assay in presence of 12.5 uM clemizole; format: functional, Hepacivirus hominis, Huh-7; in short: as §1
# Hepatitis C virus [5] = assay: Antiviral activity against Hepatitis C virus genotype 1b Con 1 infected in human HuH7 cells at 10 nM after 72 hrs by luciferase assay in presence of 12.5 uM clemizole; format: functional, Hepacivirus hominis, Huh-7; in short: as §2
# Hepatitis C virus [6] = assay: Antiviral activity against Hepatitis C virus genotype 1b Con 1 infected in human HuH7 cells at 2.5 nM after 72 hrs by luciferase assay in presence of 20 uM clemizole; format: functional, Hepacivirus hominis, Huh-7; in short: as §2
# Hepatitis C virus [7] = assay: Antiviral activity against Hepatitis C virus genotype 1b Con 1 infected in human HuH7 cells at 2.5 nM after 72 hrs by luciferase assay in presence of 15 uM clemizole; format: functional, Hepacivirus hominis, Huh-7; in short: as §2
# Hepatitis C virus [8] = assay: Antiviral activity against Hepatitis C virus genotype 1b Con 1 infected in human HuH7 cells at 40 nM after 72 hrs by luciferase assay in presence of 0.02 nM daclatasvir; format: functional, Hepacivirus hominis, Huh-7; in short: as §1
# Hepatitis C virus [9] = assay: Antiviral activity against Hepatitis C virus genotype 1b Con 1 infected in human HuH7 cells at 40 nM after 72 hrs by luciferase assay in presence of 240 nM sofobuvir; format: functional, Hepacivirus hominis, Huh-7; in short: as §1
# Hepatitis C virus [10] = assay: Antiviral activity against Hepatitis C virus genotype 1b Con 1 infected in human HuH7 cells at 2.5 nM after 72 hrs by luciferase assay in presence of 60 nM sofobuvir; format: functional, Hepacivirus hominis, Huh-7; in short: as §2
# Hepatitis C virus [11] = assay: Antiviral activity against Hepatitis C virus genotype 1b Con 1 infected in human HuH7 cells at 80 nM after 72 hrs by luciferase assay in presence of 6 nM simeprevir; format: functional, Hepacivirus hominis, Huh-7; in short: as §1
# Hepatitis C virus [12] = assay: Antiviral activity against Hepatitis C virus genotype 1b Con 1 infected in human HuH7 cells at 5 nM after 72 hrs by luciferase assay in presence of 0.02 nM daclatasvir; format: functional, Hepacivirus hominis, Huh-7; in short: as §1
# Hepatitis C virus [13] = assay: Antiviral activity against Hepatitis C virus genotype 1b Con 1 infected in human HuH7 cells at 160 nM after 72 hrs by luciferase assay in presence of 7.5 uM clemizole; format: functional, Hepacivirus hominis, Huh-7; in short: as §2
# Hepatitis C virus [14] = assay: Antiviral activity against Hepatitis C virus genotype 1b Con 1 infected in human HuH7 cells at 40 nM after 72 hrs by luciferase assay in presence of 5 uM clemizole; format: functional, Hepacivirus hominis, Huh-7; in short: as §1
# Hepatitis C virus [15] = assay: Antiviral activity against Hepatitis C virus genotype 1b harboring F98C mutation transfected in human HuH7 cells after 72 hrs by luciferase assay; format: functional, cell-based, Hepacivirus hominis; conditions: Huh-7, 72 h; in short: as §3
# Hepatitis C virus [16] = assay: Antiviral activity against Hepatitis C virus genotype 1b Con 1 infected in human HuH7 cells at 10 nM after 72 hrs by luciferase assay in presence of 10 uM clemizole; format: functional, Hepacivirus hominis, Huh-7; in short: as §2
# Hepatitis C virus [17] = assay: Antiviral activity against Hepatitis C virus genotype 1b Con 1 infected in human HuH7 cells at 160 nM after 72 hrs by luciferase assay in presence of 15 uM clemizole; format: functional, Hepacivirus hominis, Huh-7; in short: as §2
# Hepatitis C virus [18] = assay: Antiviral activity against Hepatitis C virus genotype 1b Con 1 infected in human HuH7 cells at 40 nM after 72 hrs by luciferase assay in presence of 12 nM simeprevir; format: functional, Hepacivirus hominis, Huh-7; in short: as §1
# Hepatitis C virus [19] = assay: Antiviral activity against Hepatitis C virus genotype 1b Con 1 infected in human HuH7 cells at 40 nM after 72 hrs by luciferase assay in presence of 0.04 nM daclatasvir; format: functional, Hepacivirus hominis, Huh-7; in short: as §1
# Hepatitis C virus [20] = assay: Antiviral activity against Hepatitis C virus genotype 1b Con 1 infected in human HuH7 cells at 10 nM after 72 hrs by luciferase assay in presence of 0.08 nM daclatasvir; format: functional, Hepacivirus hominis, Huh-7; in short: as §2
# Hepatitis C virus [21] = assay: Antiviral activity against Hepatitis C virus genotype 1b Con 1 infected in human HuH7 cells at 160 nM after 72 hrs by luciferase assay in presence of 24 nM simeprevir; format: functional, Hepacivirus hominis, Huh-7; in short: as §2
# Hepatitis C virus [22] = assay: Antiviral activity against Hepatitis C virus genotype 1b Con 1 infected in human HuH7 cells at 5 nM after 72 hrs by luciferase assay in presence of 0.16 nM daclatasvir; format: functional, Hepacivirus hominis, Huh-7; in short: as §1
# Hepatitis C virus [23] = assay: Antiviral activity against Hepatitis C virus genotype 1b Con 1 infected in human HuH7 cells at 40 nM after 72 hrs by luciferase assay in presence of 140 nM sofobuvir; format: functional, Hepacivirus hominis, Huh-7; in short: as §1
# Hepatitis C virus [24] = assay: Antiviral activity against Hepatitis C virus genotype 1b Con 1 infected in human HuH7 cells at 5 nM after 72 hrs by luciferase assay in presence of 12 nM simeprevir; format: functional, Hepacivirus hominis, Huh-7; in short: as §1
# Hepatitis C virus [25] = assay: Antiviral activity against Hepatitis C virus genotype 1b harboring P495A NS5B (thumb 1) mutation transfected in human HuH7 cells after 72 hrs by luciferase assay; format: functional, cell-based, Hepacivirus hominis; conditions: Huh-7, 72 h; in short: as §3
# Hepatitis C virus [26] = assay: Antiviral activity against Hepatitis C virus genotype 1b Con 1 infected in human HuH7 cells at 80 nM after 72 hrs by luciferase assay in presence of 0.16 nM daclatasvir; format: functional, Hepacivirus hominis, Huh-7; in short: as §1
# Hepatitis C virus [27] = assay: Antiviral activity against Hepatitis C virus genotype 1b Con 1 infected in human HuH7 cells at 5 nM after 72 hrs by luciferase assay in presence of 17.5 uM clemizole; format: functional, Hepacivirus hominis, Huh-7; in short: as §1
# Hepatitis C virus [28] = assay: Antiviral activity against Hepatitis C virus genotype 1b Con 1 infected in human HuH7 cells at 5 nM after 72 hrs by luciferase assay in presence of 10 uM clemizole; format: functional, Hepacivirus hominis, Huh-7; in short: as §1
# Hepatitis C virus [29] = assay: Antiviral activity against Hepatitis C virus genotype 1b Con 1 infected in human HuH7 cells at 160 nM after 72 hrs by luciferase assay in presence of 5 uM clemizole; format: functional, Hepacivirus hominis, Huh-7; in short: as §2
# Hepatitis C virus [30] = assay: Antiviral activity against Hepatitis C virus genotype 1b Con 1 infected in human HuH7 cells at 10 nM after 72 hrs by luciferase assay in presence of 30 nM sofobuvir; format: functional, Hepacivirus hominis, Huh-7; in short: as §2
smiles,measurement,setting,value
O=C(c1nc2scc(C3CC3)n2c1Cl)N1CCN(C2CCCC2)C(=O)C1,CI,Hepatitis C virus [1],0.94
same,CI,Hepatitis C virus [2],1.74
same,EC50,Hepatitis C virus [3],8 nM
same,CI,Hepatitis C virus [4],0.71
same,CI,Hepatitis C virus [5],0.81
same,CI,Hepatitis C virus [6],1.45
same,CI,Hepatitis C virus [7],1.17
same,CI,Hepatitis C virus [8],0.78
same,CI,Hepatitis C virus [9],0.41
same,CI,Hepatitis C virus [10],1.04
same,CI,Hepatitis C virus [11],0.37
same,CI,Hepatitis C virus [12],1.21
same,CI,Hepatitis C virus [13],1.17
same,CI,Hepatitis C virus [14],1.03
same,EC50,Hepatitis C virus [15],27100 nM
same,CI,Hepatitis C virus [16],0.68
same,CI,Hepatitis C virus [17],1.45
same,CI,Hepatitis C virus [18],0.62
same,CI,Hepatitis C virus [19],0.54
same,CI,Hepatitis C virus [20],0.69
same,CI,Hepatitis C virus [21],0.87
same,CI,Hepatitis C virus [22],0.88
same,CI,Hepatitis C virus [23],0.57
same,CI,Hepatitis C virus [24],0.75
same,EC50,Hepatitis C virus [25],10 nM
same,CI,Hepatitis C virus [26],0.73
same,CI,Hepatitis C virus [27],1.26
same,CI,Hepatitis C virus [28],0.75
same,CI,Hepatitis C virus [29],1.84
same,CI,Hepatitis C virus [30],0.69
